Here are results for one compound from ChEMBL document CHEMBL4354861, “Re-Evaluating the Mechanism of Action of α,β-Unsaturated Carbonyl DUB Inhibitors b-AP15 and VLX1570: A Paradigmatic Example of Unspecific Protein Cross-linking with Michael Acceptor Motif-Containing Drugs” (J Med Chem, 2020).

Active and inactive are the calls of the source. No cut-off for these calls is given here.

Test [1] concerns the target T1, Ubiquitin carboxyl-terminal hydrolase isozyme L5 (Homo sapiens) (UniProt Q9Y5K5).
T1 sequence (whole entry): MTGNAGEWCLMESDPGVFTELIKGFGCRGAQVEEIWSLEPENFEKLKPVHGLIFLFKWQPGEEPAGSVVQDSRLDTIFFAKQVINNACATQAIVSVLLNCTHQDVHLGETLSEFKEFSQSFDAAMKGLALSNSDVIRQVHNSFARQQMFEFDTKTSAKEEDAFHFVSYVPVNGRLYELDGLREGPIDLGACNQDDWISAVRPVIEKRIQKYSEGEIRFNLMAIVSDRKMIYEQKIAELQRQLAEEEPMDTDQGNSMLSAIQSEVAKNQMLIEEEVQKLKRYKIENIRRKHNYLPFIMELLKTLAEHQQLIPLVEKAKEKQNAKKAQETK
Briefly: Inhibition of UCH-37 in human HeLa crude cell extracts assessed as induction of formation of high molecular weight complexes with […] at 10 uM incubated for 2 hrs in presence of dithiothreitol by immunoblot analysis. It counts as cell-free.

For test [2], the target named is Tumor necrosis factor alpha-induced protein 3 (Homo sapiens) (UniProt P21580). Briefly: Inhibition of A20 catalytic domain (unknown origin) assessed as reduction in cleavage of luminescent substrate Ub-AML at 100 uM. The essentials:
(§1)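 Purified recombinant DUBs assayed with Ub-AML as luminescent substrate, using the Glo reagent protocol and read on a microplate luminometer.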

Test [3] deals with T1, Ubiquitin carboxyl-terminal hydrolase isozyme L5 (Homo sapiens). As to the kind of experiment: Inhibition of UCH-37 in intact human HeLa cells assessed as induction of formation of high molecular weight complexes with USP14 at 10 uM incubated for 2 hrs by immunoblot analysis. It counts as cell-based. The procedure, abridged:
(§2)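 Intact HeLa cells (DMEM, 10% FBS, about 80% confluent) treated 2 h with vehicle or 10 μM compound, with or without 10 mM DTT or 10 mM GSH. Cells washed in cold PBS and lysed in RIPA with protease and phosphatase inhibitors. High-MW species detected by SDS-PAGE immunoblot; shorter exposures served as loading control.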

For test [4], the system named is SiHa. Briefly: Cytotoxicity in human SiHa cells assessed as reduction in cell viability incubated for 72 hrs Cell-titer Glo reagent based assay. The class given is functional. The procedure, abridged:
(§3)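 Tumor lines grown at 37 °C, 5% CO2 with 10% FBS (DMEM for HeLa and SiHa; RPMI for HCT116) and exposed to compound for 72 h. Viability read by CellTiter Glo luminescence; IC50 derived from n=6.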

Test [5] deals with HeLa. Briefly: Inhibition of deubiquitinase in human HeLa cell extracts assessed as increase in high molecular weight protein complexes at 10 uM incubated for 2 hrs in presence of DTT by SDS-PAGE and Coomassie Blue staining based method. It counts as cell-free.
Test [6] concerns HeLa. As to the kind of experiment: Cytotoxicity in human HeLa cells assessed as reduction in cell viability incubated for 72 hrs Cell-titer Glo reagent based assay. It counts as functional. The essentials:
as §3

Test [7] concerns the target T1, Ubiquitin carboxyl-terminal hydrolase isozyme L5 (Homo sapiens). As to the kind of experiment: Inhibition of UCH-37 in intact human HeLa cells assessed as induction of formation of high molecular weight complexes with USP14 at 10 uM incubated for 2 hrs in presence of dithiothreitol by immunoblot analysis. The class given is cell-based. The procedure, abridged: as §2

In test [8] the target is T2, Ubiquitin carboxyl-terminal hydrolase 28 (Homo sapiens) (UniProt Q96RU2).
T2 sequence (whole entry): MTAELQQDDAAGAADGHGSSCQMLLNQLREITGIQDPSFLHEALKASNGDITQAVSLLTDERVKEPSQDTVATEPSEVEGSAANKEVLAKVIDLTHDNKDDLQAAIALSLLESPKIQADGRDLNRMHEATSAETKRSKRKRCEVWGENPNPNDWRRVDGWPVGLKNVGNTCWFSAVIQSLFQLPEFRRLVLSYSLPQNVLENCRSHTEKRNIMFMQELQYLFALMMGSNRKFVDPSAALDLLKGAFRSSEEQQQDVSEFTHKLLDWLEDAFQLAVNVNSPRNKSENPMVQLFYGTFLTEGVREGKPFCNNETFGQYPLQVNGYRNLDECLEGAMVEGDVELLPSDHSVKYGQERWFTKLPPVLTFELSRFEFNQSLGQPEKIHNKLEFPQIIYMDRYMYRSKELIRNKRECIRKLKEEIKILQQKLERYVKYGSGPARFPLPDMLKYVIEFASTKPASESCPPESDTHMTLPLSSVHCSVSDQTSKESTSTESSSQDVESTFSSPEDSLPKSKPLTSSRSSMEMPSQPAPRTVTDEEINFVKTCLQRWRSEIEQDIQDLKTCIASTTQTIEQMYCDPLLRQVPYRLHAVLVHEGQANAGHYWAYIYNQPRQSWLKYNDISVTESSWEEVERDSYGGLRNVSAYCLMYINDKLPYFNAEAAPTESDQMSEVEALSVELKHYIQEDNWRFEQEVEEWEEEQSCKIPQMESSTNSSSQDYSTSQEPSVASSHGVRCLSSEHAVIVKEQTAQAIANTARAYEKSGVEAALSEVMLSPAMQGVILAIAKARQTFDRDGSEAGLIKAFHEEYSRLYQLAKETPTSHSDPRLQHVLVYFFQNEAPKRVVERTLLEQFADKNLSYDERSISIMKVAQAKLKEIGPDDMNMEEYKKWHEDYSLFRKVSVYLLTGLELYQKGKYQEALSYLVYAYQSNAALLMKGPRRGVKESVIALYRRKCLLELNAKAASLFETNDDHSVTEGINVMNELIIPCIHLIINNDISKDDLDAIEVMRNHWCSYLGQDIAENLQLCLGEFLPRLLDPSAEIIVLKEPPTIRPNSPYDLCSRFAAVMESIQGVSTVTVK
As to the kind of experiment: Inhibition of USP28 in human HeLa cell extracts assessed as inhibition of HA-Ub-C2Br probe labeling at 1 to 100 uM incubated for 30 mins by immunoblot analysis. The class given is cell-free.

The target of test [9] is Ubiquitin carboxyl-terminal hydrolase 14 (Homo sapiens) (UniProt P54578). Briefly: Inhibition of USP14 in intact human HeLa cells assessed as induction of formation of high molecular weight complexes with USP14 at 10 uM incubated for 2 hrs by immunoblot analysis. It counts as cell-based. The essentials: as §2
Ubiquitin carboxyl-terminal hydrolase 14 (Homo sapiens), sequence (P54578 whole entry): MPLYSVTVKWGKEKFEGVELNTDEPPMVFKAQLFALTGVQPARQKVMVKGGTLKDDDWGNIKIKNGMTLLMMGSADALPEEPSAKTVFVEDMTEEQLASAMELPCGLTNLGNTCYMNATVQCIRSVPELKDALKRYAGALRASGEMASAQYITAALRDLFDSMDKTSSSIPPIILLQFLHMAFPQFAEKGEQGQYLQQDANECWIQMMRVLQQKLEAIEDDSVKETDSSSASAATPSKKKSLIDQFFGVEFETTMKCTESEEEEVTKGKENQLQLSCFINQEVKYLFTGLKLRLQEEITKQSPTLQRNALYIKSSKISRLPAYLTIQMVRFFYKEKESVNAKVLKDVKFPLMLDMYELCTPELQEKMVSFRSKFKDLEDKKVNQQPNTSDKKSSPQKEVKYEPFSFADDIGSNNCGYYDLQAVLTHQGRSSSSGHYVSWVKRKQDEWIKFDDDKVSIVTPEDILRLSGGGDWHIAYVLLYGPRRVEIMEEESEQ
Test [10] concerns the target Ubiquitin carboxyl-terminal hydrolase 7 (Homo sapiens) (UniProt Q93009). Briefly: Inhibition of N-terminal His6-tagged full length recombinant human USP7 assessed as reduction in cleavage of luminescent substrate Ub-AML at 100 uM. The procedure, abridged: as §1
The target in test [11] is Ubiquitin carboxyl-terminal hydrolase 14 (Homo sapiens) (UniProt P54578). As to the kind of experiment: Inhibition of USP14 in human HeLa crude cell extracts assessed as induction of formation of high molecular weight complexes with USP14 at 10 uM incubated for 2 hrs in presence of dithiothreitol by immunoblot analysis. The class given is cell-free. (A western blot detects proteins with antibodies after separation by electrophoresis.)

The subject of test [12] is KMS-11. As to the kind of experiment: Cytotoxicity in human KMS11 cells assessed as reduction in cell viability at 1 to 10 uM incubated for 16 hrs in presence of GSH by Alamar blue assay. The class given is functional, cell-based. The essentials: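 KMS11 seeded at 80,000/well, treated with 1 or 10 µM compound with or without 1 mM GSH for 16 h, 6 biological replicates. Alamar blue fluorescence read at 560/590 nm, normalised to DMSO control.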
On the technique in general: Resazurin is reduced to fluorescent resorufin, in cell work by metabolically active cells.

Test [13] has as its target Ubiquitin carboxyl-terminal hydrolase 2 (Homo sapiens) (UniProt O75604). Briefly: Inhibition of N-terminal His6-tagged […] recombinant human USP2 catalytic domain assessed as reduction in cleavage of luminescent substrate Ub-AML at 100 uM. The procedure, abridged: as §1
The species entered for test [14] is Homo sapiens. As to the kind of experiment: Inhibition of purified 19S proteasome (unknown origin) assessed as reduction in cleavage of luminescent substrate Ub-AML at 100 uM.

Ubiquitin carboxyl-terminal hydrolase 2 (Homo sapiens), sequence (O75604 whole entry, the tested form may be a part): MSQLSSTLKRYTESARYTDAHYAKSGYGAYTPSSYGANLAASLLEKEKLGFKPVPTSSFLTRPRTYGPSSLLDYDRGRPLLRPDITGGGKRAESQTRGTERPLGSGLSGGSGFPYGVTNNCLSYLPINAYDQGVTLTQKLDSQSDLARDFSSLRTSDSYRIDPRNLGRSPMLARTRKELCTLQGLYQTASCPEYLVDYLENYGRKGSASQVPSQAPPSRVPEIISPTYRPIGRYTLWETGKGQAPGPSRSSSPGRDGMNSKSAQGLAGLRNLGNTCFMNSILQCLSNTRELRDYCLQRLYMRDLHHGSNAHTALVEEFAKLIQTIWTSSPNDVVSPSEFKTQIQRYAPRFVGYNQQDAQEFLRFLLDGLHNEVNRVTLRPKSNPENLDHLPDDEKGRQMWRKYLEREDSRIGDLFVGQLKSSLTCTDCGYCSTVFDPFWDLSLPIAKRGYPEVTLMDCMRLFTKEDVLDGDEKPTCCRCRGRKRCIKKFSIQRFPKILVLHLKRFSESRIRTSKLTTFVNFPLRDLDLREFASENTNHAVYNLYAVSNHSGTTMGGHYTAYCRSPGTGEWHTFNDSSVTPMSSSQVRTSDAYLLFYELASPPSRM
Ubiquitin carboxyl-terminal hydrolase 7 (Homo sapiens), sequence (Q93009 whole entry, looked up): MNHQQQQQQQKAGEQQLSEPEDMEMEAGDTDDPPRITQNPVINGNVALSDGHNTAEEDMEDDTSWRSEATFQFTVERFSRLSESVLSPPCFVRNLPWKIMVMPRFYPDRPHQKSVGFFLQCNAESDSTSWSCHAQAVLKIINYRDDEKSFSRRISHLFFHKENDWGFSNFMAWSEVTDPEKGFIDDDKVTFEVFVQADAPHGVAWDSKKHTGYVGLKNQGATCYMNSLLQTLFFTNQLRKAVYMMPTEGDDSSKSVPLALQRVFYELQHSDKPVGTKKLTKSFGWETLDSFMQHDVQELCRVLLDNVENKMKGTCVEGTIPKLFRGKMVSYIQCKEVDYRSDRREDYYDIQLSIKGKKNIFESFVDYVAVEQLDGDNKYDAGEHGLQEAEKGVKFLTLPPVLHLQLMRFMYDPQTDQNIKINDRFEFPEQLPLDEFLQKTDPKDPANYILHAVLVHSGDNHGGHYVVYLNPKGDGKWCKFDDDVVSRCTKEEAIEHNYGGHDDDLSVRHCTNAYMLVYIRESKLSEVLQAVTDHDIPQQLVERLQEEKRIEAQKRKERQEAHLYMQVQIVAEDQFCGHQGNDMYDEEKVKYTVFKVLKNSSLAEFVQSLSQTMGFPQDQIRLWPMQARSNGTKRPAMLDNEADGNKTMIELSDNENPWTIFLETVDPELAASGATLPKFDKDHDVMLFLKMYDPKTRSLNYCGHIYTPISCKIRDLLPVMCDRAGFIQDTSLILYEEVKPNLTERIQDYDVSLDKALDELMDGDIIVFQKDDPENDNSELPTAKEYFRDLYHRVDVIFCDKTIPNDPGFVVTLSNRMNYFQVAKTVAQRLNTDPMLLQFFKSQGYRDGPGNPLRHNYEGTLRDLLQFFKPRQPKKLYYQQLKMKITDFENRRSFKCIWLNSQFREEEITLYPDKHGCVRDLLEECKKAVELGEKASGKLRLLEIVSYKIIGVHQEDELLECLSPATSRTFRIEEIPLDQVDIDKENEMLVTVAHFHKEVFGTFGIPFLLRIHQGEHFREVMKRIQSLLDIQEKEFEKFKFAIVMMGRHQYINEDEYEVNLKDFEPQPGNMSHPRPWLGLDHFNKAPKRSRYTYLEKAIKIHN
Tumor necrosis factor alpha-induced protein 3 (Homo sapiens), sequence (P21580 whole entry, the tested form may be a part): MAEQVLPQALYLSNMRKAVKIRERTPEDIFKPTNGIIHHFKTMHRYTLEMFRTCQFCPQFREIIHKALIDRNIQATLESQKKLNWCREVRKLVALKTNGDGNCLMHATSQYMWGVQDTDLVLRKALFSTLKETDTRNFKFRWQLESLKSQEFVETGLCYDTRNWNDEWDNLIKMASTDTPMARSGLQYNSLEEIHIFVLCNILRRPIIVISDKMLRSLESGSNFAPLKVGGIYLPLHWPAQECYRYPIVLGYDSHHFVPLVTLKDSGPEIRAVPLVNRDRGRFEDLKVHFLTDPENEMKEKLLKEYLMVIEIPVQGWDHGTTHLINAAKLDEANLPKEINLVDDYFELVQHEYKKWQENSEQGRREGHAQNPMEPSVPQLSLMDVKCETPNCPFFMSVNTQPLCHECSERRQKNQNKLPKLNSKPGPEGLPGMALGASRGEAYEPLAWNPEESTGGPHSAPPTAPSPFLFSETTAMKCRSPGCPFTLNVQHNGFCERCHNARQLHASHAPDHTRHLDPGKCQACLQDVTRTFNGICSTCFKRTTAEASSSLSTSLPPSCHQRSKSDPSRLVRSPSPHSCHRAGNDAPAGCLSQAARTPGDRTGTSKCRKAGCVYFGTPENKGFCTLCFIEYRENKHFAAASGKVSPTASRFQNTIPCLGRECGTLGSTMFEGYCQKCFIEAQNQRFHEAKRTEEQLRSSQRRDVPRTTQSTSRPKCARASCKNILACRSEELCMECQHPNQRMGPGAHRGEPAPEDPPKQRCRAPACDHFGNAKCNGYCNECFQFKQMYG

With `C=CC(=O)N1C/C(=C\c2ccc([N+](=O)[O-])cc2)C(=O)/C(=C/c2ccc([N+](=O)[O-])cc2)C1`, the inhibition entry in test [1], in test [5], in [7] and in test [11] was “inactive” each time. For the same compound, the inhibition entry in test [2], in test [3], in [8], in test [9], in test [10] and in test [13] was “Active” in each case. In addition, the inhibition entry in test [14] was “Active”. Further, the result in test [4] and in test [6] was Active. In addition, the result in test [12] was inactive.
